The list is not random: actives were taken first. Their share in the collection is about 0.6%.
TNAP act hiacc = increases human TNAP activity under high phosphate acceptor concentration; P05186; purified TNAP, CDP-star luminescence, 1 M DEA, 30 min; hits give high values; 0 = EDTA background, 1 = DMSO-only activity; activation factor at 20 µM; 200,000 tested, under 10 active; AID 1136;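 active = activation factor at least 2 at 20 µM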
Target sequence (P05186 whole entry, looked up): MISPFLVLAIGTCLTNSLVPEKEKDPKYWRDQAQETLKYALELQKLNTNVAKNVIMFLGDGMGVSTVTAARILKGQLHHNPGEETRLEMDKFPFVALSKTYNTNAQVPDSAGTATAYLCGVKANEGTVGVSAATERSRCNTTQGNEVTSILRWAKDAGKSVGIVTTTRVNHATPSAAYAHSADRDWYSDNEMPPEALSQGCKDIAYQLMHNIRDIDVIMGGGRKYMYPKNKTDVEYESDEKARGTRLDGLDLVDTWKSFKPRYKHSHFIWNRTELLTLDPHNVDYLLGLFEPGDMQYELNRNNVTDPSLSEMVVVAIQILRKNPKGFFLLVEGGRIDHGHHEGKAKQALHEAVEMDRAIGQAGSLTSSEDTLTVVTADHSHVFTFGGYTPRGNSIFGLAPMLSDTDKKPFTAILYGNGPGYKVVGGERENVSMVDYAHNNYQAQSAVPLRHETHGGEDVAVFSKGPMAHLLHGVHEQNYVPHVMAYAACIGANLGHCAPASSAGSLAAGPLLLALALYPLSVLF
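Measured by: Luminescent substrate turnover signal | Test system: Human TNAP | Input: TNAP 1/800 final | Dosing: 20 µM single point | Schedule: 30 min, room temperature | Controls: EDTA wells as negative control, DMSO wells as positive control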
TNAP inh no acc = inhibitors of human TNAP without phosphate acceptor; purified TNAP, CDP-star luminescence, 30 min; P05186; inhibition, % at 20 µM; hit rate 0.26% among 200,000;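 active = tissue-nonspecific alkaline phosphatase inhibition above about 50% at 20 µM in the single-dose screen, limit read from the data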;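 note: 0% = DMSO negative control and 100% = EDTA positive control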
PMI act hi M6P = increases human PMI activity with near-saturating mannose 6-phosphate | P34949 | coupled PMI enzyme assay, resazurin fluorescence, 20 min; hits give high values; 1 = untreated enzyme, 0 = substrate-free blank | activation factor at 20 µM | hit rate 0.34% among 190,000 | AID 1216;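 active = activation factor of 2 or more at 20 µM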
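Test system: human phosphomannose isomerase with PGI, G6PDH, diaphorase coupling enzymes / Doses: 20 µM compound, 1% DMSO / Times: enzyme reaction with compound 20 min at room temperature / Measured by: Diaphorase-driven resazurin-to-resorufin fluorescence, excitation 544, emission 590 nm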
PMI act = increases human mannose-6-phosphate isomerase activity | purified human PMI, coupled resazurin fluorescence, 20 min; hits give high values; 1 = vehicle control, 0 substrate-free wells | AID 1214 | activation factor at 20 µM | hit rate 0.005% among 190,000;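 active = activation factor of 2 or more at 20 µM, relative to plate controls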
TNAP inh hi DEA = blocks human TNAP under high phosphate acceptor concentration | P05186 | purified TNAP, CDP-star luminescence, 1 M DEA | inhibition, % at 20 µM | hit rate 0.03% among 200,000 | AID 1135;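 active = over 50% inhibition of tissue-nonspecific alkaline phosphatase at 20 µM in the single-dose screen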;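 note: plate controls were DMSO wells for no effect and EDTA-quenched wells as full inhibition for full effect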
Starred values were filed as active, the others as inactive; i = inactive; . = no result shown.

SMILES | TNAP act hiacc | TNAP inh no acc | PMI act hi M6P | PMI act | TNAP inh hi DEA
COc1ccc(-n2nc3c(N)n[nH]c3cc2=O)cc1 | 1 | -1.5 | 2* | 1.6 | 1.5
CCSc1ncc(/C=N/Nc2ccc(F)cc2)n1C | 1 | 6.1 | 2* | 1.2 | 0.2
CCC1COC(c2cccn2Cc2ccccc2Cl)=N1 (configuration not stated) | 1 | -4.3 | 1 | 1 | -1.0
CC(C)NC(=O)c1ccc2c(c1)S(=O)(=O)c1ccccc1C2=O | 1 | -5.3 | 1.3 | 1.2 | -4.6
COc1ccc(S(=O)(=O)N=Nc2c(O)[nH]c3ccccc23)cc1 | 1 | -0.1 | 2.5* | 1.9 | 1.5
CC/C(=C/c1sc2ccc(C)cc2[n+]1CCO)SC | 1.1 | -262.5 | 2.5* | 1.8 | -7.8
COc1cc(NC(=O)c2cccc(C)c2)c(OC)cc1NC(=O)CN1CCOCC1 | 1 | -2.2 | 0.9 | 1.1 | 1.0
CCOC(=O)C(=O)NNc1ccc(C)cc1 | 1 | -8.7 | 2* | 1.4 | -0.5
CN(C(=O)/C=C/c1cnc2ccccc2c1)C1CCCCC1 | 1 | -10.4 | 1.1 | 1.1 | -1.7
O=c1[nH][nH]c(-c2ccccc2O)c1C(C[N+](=O)[O-])c1cccc(Cl)c1 (configuration not stated) | 0.6 | 48.7 | 1.1 | 1 | 42.3
O=C(CSCc1ccccc1Cl)NN=C1CCCCCC1 | 1 | -11.2 | 0.9 | 0.9 | -2.9
CCCOc1ccc(C(=O)NCC(C)(C)N2CCOCC2)cc1 | 1 | -10.5 | 1 | 1 | -3.9
Cc1cc(=S)[nH]c2ccccc12 | 1 | -6.8 | 2.1* | 1.2 | -1.5
O=[N+]([O-])c1cnn(-c2nc(-c3cccs3)cc(C(F)(F)F)n2)c1 | 1.1 | -19.2 | 1 | 1 | -6.6
c1ccc(N/N=C(\Cc2ncc[nH]2)c2ccccc2)cc1 | 1 | -10.6 | 2.3* | 1.5 | 2.8
COc1ccc(C)cc1S(=O)(=O)Nc1cccnc1 | 0.4 | 85.0* | 0.9 | 1 | 64.4*
COc1ccc(-n2nnnc2SCC(=O)c2cccc(OC)c2)cc1 | 1.1 | -9.4 | 1 | 0.9 | -6.4
CC1(C)Cc2nc3sc(C(=O)O)c(N)c3cc2CS1 | 1 | -11.9 | 2.4* | 1.7 | -0.7
NNC(=O)c1cc(O)c(O)c(O)c1 | 0.8 | 57.5* | 0.8 | 0.5 | 15.1
O=C(CCCn1c(SCC(=O)c2ccc(O)c(O)c2)nc2ccccc2c1=O)NCC1CCCO1 (configuration not stated) | 0.9 | 96.4* | 0.9 | 0.6 | 11.1
CCC1CN(C(=O)Nc2ccc(C)cc2)c2cc(C)ccc2O1 (configuration not stated) | 1 | -6.1 | 1 | 0.9 | -2.7
Nc1[nH][nH]c(=O)c1N=Nc1cccc(Cl)c1 | 1 | -32.4 | 1 | 1 | -0.4
CC(=O)/C(=N/Nc1ccccc1C)N1CCOCC1 | 1 | -14.6 | 2.4* | 1.5 | -3.3
Nc1c(-c2ccccc2)n[nH]c1-c1ccccc1 | 1 | 89.2* | 1.1 | 1 | -2.1
COc1ccc(/C(C)=N/OCC(=O)N=Nc2c(O)[nH]c3ccccc23)cc1 | 1 | -11.0 | 0.9 | 0.8 | -0.3
SMILES | TNAP act hiacc | TNAP inh no acc | PMI act hi M6P | PMI act | TNAP inh hi DEA
Cc1ccc(-n2ncc3c2ncn2c(C)nnc32)cc1C | 1 | 83.5* | 1.1 | 1.1 | -0.2
CCCN1CCC(=NNc2ccc(C(=O)O)cc2)CC1 | 1.1 | -11.5 | 3* | 1.8 | -6.0
CCOc1ccc(C(CC(=O)O)NC(=O)COc2ccccc2OC)cc1OC (configuration not stated) | 1.1 | -3.4 | 1.1 | 1.1 | -6.4
N#CCC(=O)NNC(=S)Nc1ccccc1C(F)(F)F | 1 | 35.6 | 1.1 | 1.1 | 1.5
COc1ccc(OC)c(S(=O)(=O)Nc2ccc(F)cc2)c1 | 1 | -5.5 | 0.9 | 0.9 | -0.8
C(#Cc1ccccc1)C[N+]1(CC#Cc2cccc3ccccc23)CCOCC1 | 1.1 | -11.4 | 1.1 | 1.1 | -10.1
C/C(=N\Nc1ccc(C(=O)O)cc1)c1ccc(-n2ccnc2)cc1 | 1 | -8.9 | 2* | 1.6 | -3.8
CCC(=O)c1ccc(OC(C)C(=O)NC2(C#N)CCCCC2)cc1 (configuration not stated) | 1 | -2.3 | 1 | 0.9 | -4.8
O=c1[nH][nH]c(-c2ccccc2O)c1C(C[N+](=O)[O-])c1ccc(Cl)cc1Cl (configuration not stated) | 0.5 | 70.3* | 1 | 1 | 49.5
Cc1cc(-c2ccc(Cl)s2)n[nH]1 | 1.1 | 55.0* | 1 | 1 | -5.5
CCCCN1C(=O)/C(=C/C=C2\SCCN2C)SC1=S | 0.5 | 43.0 | 0.5 | 0.8 | 52.0*
COc1cc(/C=N/Nc2ccc(Cl)cc2)ccc1OC(=O)c1cccs1 | 1 | 5.8 | 2.3* | 1.3 | -1.8
Cc1ccc(N/N=C2\CCS(=O)(=O)c3sccc32)cc1 | 1 | -16.2 | 2.8* | 1.8 | -4.3
CC/C(=C/c1sc2ccc(C)cc2[n+]1CCCS(=O)(=O)[O-])SC | 1 | -5.2 | 2.7* | 1.9 | 1.2
c1ccc(-n2ncc3c2ncn2cnnc32)cc1 | 0.9 | 75.6* | 1 | 1 | 9.4
CCN1/C(=C/C=C/c2oc3ccc4ccccc4c3[n+]2CC)Oc2ccc3ccccc3c21 | 2* | i | 0.9 | 0.9 | -96.1
C[C@](N)(Cc1ccc(O)c(O)c1)C(=O)O | 1 | 54.1* | 0.6 | 0.4 | 4.9
O=C(Nc1ccc2sccc2c1)c1cccc(N2C(=O)CCC2=O)c1 | 1 | -3.3 | 1 | 0.9 | 2.4
O=C(O)c1cc(Br)ccc1NN=C1CCCCC1 | 0.9 | -9.5 | 2.9* | 1.8 | 5.8
CC(OC(=O)c1ccc2c(=O)n3c(nc2c1)CCCCC3)C(N)=O (configuration not stated) | 1 | -9.1 | 0.9 | 1 | -3.5
CCCOC(=O)C(=O)NNc1ccccc1 | 1 | 4.8 | 2.9* | 1.9 | 3.3
Cc1ccc(Nc2nc(-c3ccccc3)c(CC(=O)O)s2)cc1 | 1.1 | -17.0 | 1 | 1 | -8.6
COCCCn1c(SCC(=O)Nc2cccc(C(=O)OC)c2)nnc1-c1ccncc1 | 1 | -4.3 | 0.9 | 0.9 | -0.7
CS/C(=N\S(=O)(=O)c1ccccc1)c1ccccc1 | 0.9 | -2.4 | 2* | 1.7 | 7.8
C=C(C)CN(CC)C(=O)CCc1nnc(CCc2c[nH]c3ccccc23)o1 | 1.1 | -1.6 | 1.1 | 1 | -6.4
SMILES | TNAP act hiacc | TNAP inh no acc | PMI act hi M6P | PMI act | TNAP inh hi DEA
CC(OCCN1CCCC1)(c1ccc(F)cc1)c1ccc(F)cc1 | 1.1 | -8.1 | 1.2 | 1.3 | -9.0
COCCCn1c(SCC(=O)Nc2sc3c(c2C#N)CCCC3)nnc1-c1ccncc1 | 0.4 | 26.8 | 1 | 1.1 | 55.2*
CNC(=S)N/N=C(\C)c1ccc(-n2ccnc2)cc1 | 1 | 5.7 | 1 | 0.9 | 2.2
CCc1nnc2c3cnn(-c4ccccc4)c3ncn12 | 1 | 52.6* | 1.1 | 1 | 4.0
Cc1ccc2[nH]c(=S)cc(C)c2c1 | 1 | -8.0 | 1.4 | 0.9 | 1.2
Cc1ccc(N/N=C(\C#N)C(N)=S)c(C)c1 | 1 | 32.7 | 3* | 1.8 | 3.8
